Screens: PubChem BioAssay, several laboratories
Myeloid diff 2: promotes myeloid progenitor differentiation. ER-HoxA9 myeloid progenitors, lysozyme-GFP differentiation, flow cytometry. calls only at 10 µM. AID 624256. actives 1% (n = 360,000);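 active = normalized GFP-positive differentiation at or above the plate's own cutoff, the solvent-only control mean plus 3 SD; inconclusive = no clear call, values can overlap the other calls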;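 also: cells exposed to compound for four days before flow analysis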
CendR NRP1 mod: alters CendR peptide binding to human NRP-1. O14786. FAM-RPARPAR peptide binding to NRP-1, fluorescence polarization. inhibition, % at 25 µM. actives 0.85% (n = 360,000). AID 602438;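 active = inhibition or corrected inhibition above about 18%, plus a signal ratio from 0.5 to 1.5, limit read from the data, passing the limit was not always enough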
Exocytosis inh: lytic granule exocytosis inhibition; TALL-104 LAMP-1 surface exposure, flow cytometry; cells stimulated with thapsigargin and PMA; actives 0.66% (n = 360,000); inhibition, % at 10 µM;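 active = inhibition above about 55%, limit read from the data; inconclusive = no clear call, values can overlap the other calls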
ATG4B inh: ATG4B (human) cysteine protease inhibition; ATG4B cleavage of LC3-PLA2, NBD-HPC fluorescence, 1 h; inhibition, % at 8.33 µM; actives 0.51% (n = 340,000); in the data active = inhibition above about 40%
Target sequence (Q9Y4P1 whole entry, looked up): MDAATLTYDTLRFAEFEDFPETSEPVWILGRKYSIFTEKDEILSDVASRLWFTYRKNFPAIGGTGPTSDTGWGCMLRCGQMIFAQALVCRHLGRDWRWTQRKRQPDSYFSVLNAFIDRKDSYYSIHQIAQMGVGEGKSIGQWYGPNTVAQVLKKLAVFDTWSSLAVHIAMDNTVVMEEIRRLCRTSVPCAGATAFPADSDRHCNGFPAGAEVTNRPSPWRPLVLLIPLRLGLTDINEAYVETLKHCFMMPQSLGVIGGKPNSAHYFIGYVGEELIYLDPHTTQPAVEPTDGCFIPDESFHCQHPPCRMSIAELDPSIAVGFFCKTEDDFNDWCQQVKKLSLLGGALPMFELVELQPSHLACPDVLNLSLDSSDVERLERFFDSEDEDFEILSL
ABCB6 inh MLPCN: inhibitors of human ABC transporter ABCB6 | actives 0.19% (n = 360,000) | AID 602162 | K562-ABCB6 porphyrin accumulation, flow cytometry, 1 h; stronger effect = lower value | fluorescence ratio to DMSO, % at 10 µM | Q9NP58;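 active = fluorescence ratio to DMSO below 75%, the collection mean minus 3 SD; inconclusive = too few cells collected in the well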;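 also: signal is porphyrin accumulated inside mitochondria; lower ratio means ABCB6 inhibition with less porphyrin fluorescence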
Arr AP2 block: blocks beta-arrestin peptide binding to AP2 adaptin; FITC-arrestin peptide / GST-AP2 beads, flow cytometry; AP2 beta2 appendage carries R879A mutation; inhibition, % at 10 µM; actives 0.31% (n = 340,000); AID 504490;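 active = inhibition above a set limit, near 3 SD of compounds lacking own fluorescence, cut at about 54% in these data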
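System: GST-AP2 R879A bound to glutathione beads, E. coli-expressed. Also added: 50 nM FITC-arrestin peptide. Schedule: compound with beads 12 min RT, then probe 1 h RT. Signal: bead flow cytometry, FITC channel. Read-out basis: percent response.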
Large screens that a line does not name were inactive. Compounds with a hit are over-represented: about 3.3% of the library has one in this group of screens.

COc1ccc(Cn2cc3c(-c4ccc(F)cc4)nnc-3c3cc(OC)c(OC)cc32)cc1	Myeloid diff 2 active
COc1cccc(CN2CCN(Cc3ccco3)CC2)c1	CendR NRP1 mod 22
CCN1C(=O)N(CC)C(O)(c2ccccc2)C1(O)c1ccccc1 (stereo unspecified)	CendR NRP1 mod 30
O=C(CN(C(=O)CNC(=O)c1ccco1)c1ccc2c(c1)OCCO2)NC1CCCC1	CendR NRP1 mod 21
CCOC(=O)C1(Cc2cccc(Cl)c2)CCCN(C(=O)c2cc(CC)on2)C1 (stereo unspecified)	none
CC(C(=O)OCC(=O)NC1CCCC1)N1C(=O)c2ccccc2C1=O (stereo unspecified)	none
O=C(NN1C(=O)/C(=C/C=C/c2ccco2)SC1=S)c1ccccc1O	ATG4B inh 69.6
O=C(NCCC1CCCCN1S(=O)(=O)c1ccccc1)C(=O)NCc1ccco1 (stereo unspecified)	none
O=C(Nc1ccc(Cl)cc1)Nc1ccc2c(c1)N1CCN=C1S2	Myeloid diff 2 active
COc1ccc(CNC(=O)c2ccccc2[N+](=O)[O-])cc1	CendR NRP1 mod 26.2
CCOc1ccc(C2C(C#N)=C(N)SC(N)=C2C#N)cc1OCC	Myeloid diff 2 active
COc1ccc(Oc2c(OC)cc(NCc3ccc(CN)cc3)c3ncccc23)cc1	Myeloid diff 2 active (no result: ATG4B inh, Arr AP2 block)
C/C(=N/NC(=O)c1ccc(Cl)s1)c1ccc(NC(=O)COc2ccc(Cl)cc2)cc1	ABCB6 inh MLPCN 53
CN(CCOc1ccccc1)CC(=O)Nc1cc([N+](=O)[O-])ccc1Cl	none
C/C(=N\NC(=O)c1c[nH]c2ccccc12)c1ccc(C)s1	none
COc1ccc(-c2cc(N3CCN(CCO)CC3)n3nccc3n2)cc1	none (no result: ATG4B inh, Arr AP2 block)
CC(C)[C@H]1COCCS(=O)(=O)N1Cc1cccc(Cl)c1	CendR NRP1 mod 27
O=C(Nc1ccc(F)cc1)c1ccc(S(=O)(=O)N2CCOCC2)o1	CendR NRP1 mod 25.4
Cc1ccc(S(=O)(=O)N2CCOCC2)cc1C(=O)OCC(=O)NC1CC1	none
CN1CCN(c2ccccc2NC(=O)c2cc3ccccc3o2)CC1	Myeloid diff 2 active
CC(C)CN1CCN(Cc2ccc(C#CC(C)(C)O)cc2)CC1CCO (stereo unspecified)	none
O=C(COC(=O)C1COc2ccccc2O1)NC(=O)Nc1ccc2c(c1)OCCO2 (stereo unspecified)	none
O=C(/C(=C(\[O-])c1ccccc1)[n+]1ccc2ccccc2c1)c1ccccc1	Myeloid diff 2 active
C/C(=N\NC(=O)c1cc(O)ccc1O)c1cccc(NC(=O)c2ccc(Cl)cc2)c1	none
CC(C)Cn1c(/C=N/Nc2nc3ccccc3[nH]2)nc2ccccc21	Myeloid diff 2 active
Cc1ccc(CN(CC(=O)NCc2ccc3c(c2)OCO3)C(=O)c2csnn2)cc1	Myeloid diff 2 active
O=C1OC(c2ccc3ccccc3c2O)(c2ccc3ccccc3c2O)c2ccccc21	CendR NRP1 mod 25.6
O=C(NCc1ccc(F)cc1)c1cnc(-c2ccccn2)nc1C(F)(F)F	CendR NRP1 mod 29
CC(=O)Nc1ccccc1O	none
Cc1ccc(-c2c(C)sc3nc(CN4CCN(CC(=O)NC5CC5)CC4)[nH]c(=O)c23)cc1	none
CCn1cc([N+](=O)[O-])c(C(=O)N2N=C(c3ccccc3)CC2c2ccc([N+](=O)[O-])cc2)n1 (stereo unspecified)	none
COc1ccccc1OCc1cc(C(=O)N(C)CCC2CCCCO2)no1 (stereo unspecified)	none
CC(=O)SC1CC(=O)C=C2CCC3C4CCC(=O)OC4(C)CCC3C21C (stereo unspecified)	none
CC(C)n1cc(-c2nc(C(=O)NN)cs2)c(=O)n(Cc2ccccc2)c1=O	Myeloid diff 2 active
Cc1ccc(NC(=O)C2CCN(S(=O)(=O)c3cccc(C(F)(F)F)c3)CC2)nc1	none
CC(Oc1ccc(Cl)cc1Cl)C(=O)Nc1cccnc1 (stereo unspecified)	CendR NRP1 mod 26
Cc1ccc(NC(=O)CSc2nnc(C)n2CC2CCCO2)cc1 (stereo unspecified)	Myeloid diff 2 active
O=C(CSc1nnc(CNC(=O)c2ccco2)o1)Nc1cccc(C(F)(F)F)c1	none
C=CCn1c(SCC(=O)Nc2sccc2C(N)=O)nc2sc(C)c(C)c2c1=O	none
CCOC(=O)c1sc2nc3c(SCCC(=O)O)cc(C(=O)c4cc(OC)ccc4O)cn3c(=O)c2c1C	Myeloid diff 2 active
O=C1CCCN1CCCNc1nc(NCc2cccs2)nc2ccsc12	CendR NRP1 mod 25.6 (no result: ATG4B inh, Arr AP2 block)
COc1cc(CC(=O)OCC(=O)N2CCN(C(=O)c3ccco3)CC2)cc(OC)c1OC	none
CC(=O)c1sc2nc(-c3cccs3)ccc2c1N	none
CC(Oc1ccc(Cl)cc1Cl)C(=O)Nc1ccncc1 (stereo unspecified)	none
CC1=C(C(=O)OCCOC(C)C)C(c2cc3c(cc2Br)OCO3)C2=C(CCCC2=O)N1 (stereo unspecified)	Exocytosis inh 100.2
C[C@@H](C(=O)Nc1cccnc1)n1c(=O)[nH]c2ccccc2c1=O	CendR NRP1 mod 35
CNc1cc(CSc2ccc(Cl)cc2)nc(C)n1	none
CC(C)CCn1c(Oc2ccc(Cl)cc2)nc2c1c(=O)n(C)c(=O)n2C	CendR NRP1 mod 26
CCC(C)/C(C)=N/NC(=O)c1ccc(COc2ccc(Cl)c(C)c2)cc1 (stereo unspecified)	Myeloid diff 2 active
Cc1ccc2nc(-c3ccc4c(c3)OCCO4)cn2c1	none (no result: Myeloid diff 2)
COC(=O)CCc1c(C)[nH]c(C(=O)OCc2ccccc2)c1C	CendR NRP1 mod 20 (no result: Myeloid diff 2)
COc1ccccc1C1(CCNC(C)c2cccs2)CCOC(C(C)C)C1 (stereo unspecified)	none
S=C(NCCC1=CCCCC1)NCc1ccco1	none
Fc1ccccc1C(c1nnnn1C1CCCC1)N1CCN(Cc2ccccc2)CC1 (stereo unspecified)	CendR NRP1 mod 22
COc1ccccc1N(CC(=O)N1CCc2ccccc2C1)S(C)(=O)=O	CendR NRP1 mod 24.8
COC(=O)CCC(=O)NN1C(=O)c2ccccc2C1=O	none
O=C(c1ccc(S(=O)(=O)Nc2cccc(C(F)(F)F)c2)cc1)N1CCN(c2ccccc2O)CC1	none
C/C=C/c1ccc(OCCOc2ccc(C=O)cc2)c(OC)c1	none
Cc1cc(C)c(NC(=O)CC(C)(C)C)c(Cl)c1	none
O=S(=O)(Nc1cccc(Cl)c1)c1cccc(-n2cnnn2)c1	CendR NRP1 mod 20
